Experimental data from ChEMBL document CHEMBL1148367, “Novel azapeptide inhibitors of hepatitis C virus serine protease” (J Med Chem, 2004).
*1 amine or outer side, *2 acyl side, *3 side chain or, on linkers, in order; H or OH if unused. Where a SMILES comes first, the peptide text is derived from it. [ ]: non-standard residue; d: D form. The star is where a group is joined. NH(1S-phenylpropyl) = CC[C@H](N*)c1ccccc1; NH(1R-phenylethyl) = C[C@@H](N*)c1ccccc1; NH(1S-phenylethyl) = C[C@H](N*)c1ccccc1; X8 = O=C(N(CC(F)(F)F)N[*:1])[*:2]; Hyp = O=C(O)[C@@H]1C[C@@H](O)CN1; NHPiperonyl = c1cc2c(cc1CN*)OCO2; X12 = CCCN(N*)C(=O)NN(C)c1ccccc1; X5 = CC(C)CCN(N[*:1])C(=O)[*:2]; azaNva = CCCN(N[*:1])C(=O)[*:2]; AzaAla = CN(N[*:1])C(=O)[*:2]; X10 = CCCN(N*)C(=O)CCc1ccccc1; X3 = C[C@H](N*)c1cccc2ccccc12; X9 = CCCCCN(N[*:1])C(=O)[*:2]; NMe(benzyl) = CN(Cc1ccccc1)*; X6 = CCCN(N*)C(=S)NCc1ccccc1; X7 = CCCN(N*)C(=O)OCc1ccccc1; X1 = c1ccc2c(c1)CC[C@@H]2N*; X4 = C[C@H](N*)c1ccc(Br)cc1; X14 = C[C@H](N*)c1nnn[nH]1; X11 = C[C@H](N*)C1CCCCC1; X13 = c1ccc2c(c1)CCN2*; NHBn = c1ccc(CN*)cc1; X2 = CCCN(N*)C(N)=O; Bn = c1ccc(C*)cc1

Target: T1, NS3 (Hepatitis C virus, UniProt A3EZJ3)
T1 sequence (A3EZJ3 whole entry): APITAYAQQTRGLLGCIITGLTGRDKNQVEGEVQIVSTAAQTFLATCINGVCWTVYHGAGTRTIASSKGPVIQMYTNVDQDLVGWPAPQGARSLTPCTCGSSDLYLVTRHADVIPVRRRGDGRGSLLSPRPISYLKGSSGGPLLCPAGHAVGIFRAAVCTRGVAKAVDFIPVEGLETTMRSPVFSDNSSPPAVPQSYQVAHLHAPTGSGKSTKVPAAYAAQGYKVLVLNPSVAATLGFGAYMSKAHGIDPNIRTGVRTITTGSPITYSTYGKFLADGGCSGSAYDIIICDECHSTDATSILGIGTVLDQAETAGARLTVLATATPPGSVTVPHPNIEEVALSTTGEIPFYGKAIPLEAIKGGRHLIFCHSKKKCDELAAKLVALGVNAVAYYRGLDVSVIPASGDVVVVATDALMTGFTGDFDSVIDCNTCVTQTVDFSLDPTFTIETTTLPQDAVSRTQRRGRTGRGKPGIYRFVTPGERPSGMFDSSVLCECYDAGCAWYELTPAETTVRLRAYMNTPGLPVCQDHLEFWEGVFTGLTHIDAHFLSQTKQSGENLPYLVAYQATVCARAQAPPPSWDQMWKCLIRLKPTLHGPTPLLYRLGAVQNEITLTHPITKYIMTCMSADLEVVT
Assay: Inhibitory concentration against Hepatitis C virus serine protease
Set-up: species or system Hepacivirus hominis

| Compound | IC50 |
| --- | --- |
| CC[C@H](C)[C@H](NC(=O)[C@@H](CCC(=O)O)NC(=O)[C@H](CC(=O)O)NC(C)=O)C(=O)N[C@H](C(=O)N1C[C@H](OCc2ccccc2)C[C@H]1C(=O)NN(CC)C(=O)N[C@@H](C)c1ccccc1)C(C)C | 85 nM |
| CCCN(NC(=O)[C@@H]1C[C@@H](OCc2ccccc2)CN1C(=O)[C@@H](NC(=O)[C@@H](NC(=O)[C@@H](CCC(=O)O)NC(=O)[C@H](CC(=O)O)NC(C)=O)[C@@H](C)CC)C(C)C)C(=O)NCc1ccc2c(c1)OCO2 (Ac-D[dE]IV[Hyp](Bn)[azaNva]-NHPiperonyl) | 500 nM |
| CC[C@H](C)[C@H](NC(=O)[C@@H](CCC(=O)O)NC(=O)[C@H](CC(=O)O)NC(C)=O)C(=O)N[C@H](C(=O)N1C[C@H](OCc2ccccc2)C[C@H]1C(=O)NN(CCC(C)C)C(=O)N[C@@H](C)c1ccccc1)C(C)C (Ac-D[dE]IV[Hyp](Bn)[X5]-{NH(1S-phenylethyl)}) | 5700 nM |
| CCCN(NC(=O)[C@@H]1C[C@@H](OCc2ccccc2)CN1C(=O)[C@@H](NC(=O)[C@@H](NC(=O)[C@@H](CCC(=O)O)NC(=O)[C@H](CC(=O)O)NC(C)=O)[C@@H](C)CC)C(C)C)C(=O)N[C@H]1CCc2ccccc21 (Ac-D[dE]IV[Hyp](Bn)[azaNva]-X1) | 100 nM |
| CCC[C@H](NC(=O)[C@@H]1C[C@@H](OCc2ccccc2)CN1C(=O)[C@@H](NC(=O)[C@@H](NC(=O)[C@@H](CCC(=O)O)NC(=O)[C@H](CC(=O)O)NC(C)=O)[C@@H](C)CC)C(C)C)C(=O)O | 600 nM |
| CCCN(NC(=O)[C@@H]1C[C@@H](OCc2ccccc2)CN1C(=O)[C@@H](NC(=O)[C@@H](NC(=O)[C@@H](CCC(=O)O)NC(=O)[C@H](CC(=O)O)NC(C)=O)[C@@H](C)CC)C(C)C)C(=O)NN(C)c1ccccc1 (Ac-D[dE]IV[Hyp](Bn)-X12) | 480 nM |
| CCCN(NC(=O)[C@@H]1C[C@@H](OCc2ccccc2)CN1C(=O)[C@@H](NC(=O)[C@@H](NC(=O)[C@@H](CCC(=O)O)NC(=O)[C@H](CC(=O)O)NC(C)=O)[C@@H](C)CC)C(C)C)C(=S)NCc1ccccc1 (Ac-D[dE]IV[Hyp](Bn)-X6) | 4200 nM |
| CCCN(NC(=O)[C@@H]1C[C@@H](OCc2ccccc2)CN1C(=O)[C@@H](NC(=O)[C@@H](NC(=O)[C@@H](CCC(=O)O)NC(=O)[C@H](CC(=O)O)NC(C)=O)[C@@H](C)CC)C(C)C)C(=O)N[C@@H](C)c1cccc2ccccc12 (Ac-D[dE]IV[Hyp](Bn)[azaNva]-X3) | 490 nM |
| CCCN(NC(=O)[C@@H]1C[C@@H](OCc2ccccc2)CN1C(=O)[C@@H](NC(=O)[C@@H](NC(=O)[C@@H](CCC(=O)O)NC(=O)[C@H](CC(=O)O)NC(C)=O)[C@@H](C)CC)C(C)C)C(=O)CCc1ccccc1 (Ac-D[dE]IV[Hyp](Bn)-X10) | 710 nM |
| CC[C@H](C)[C@H](NC(=O)[C@@H](CCC(=O)O)NC(=O)[C@H](CC(=O)O)NC(C)=O)C(=O)N[C@H](C(=O)N1C[C@H](OCc2ccccc2)C[C@H]1C(=O)NN(C)C(=O)N[C@@H](C)c1ccccc1)C(C)C (Ac-D[dE]IV[Hyp](Bn)[AzaAla]-{NH(1S-phenylethyl)}) | 430 nM |
| CCCCN(NC(=O)[C@@H]1C[C@@H](OCc2ccccc2)CN1C(=O)[C@@H](NC(=O)[C@@H](NC(=O)[C@@H](CCC(=O)O)NC(=O)[C@H](CC(=O)O)NC(C)=O)[C@@H](C)CC)C(C)C)C(=O)N[C@@H](C)c1ccccc1 | 99 nM |
| CCC(CC)N(NC(=O)[C@@H]1C[C@@H](OCc2ccccc2)CN1C(=O)[C@@H](NC(=O)[C@@H](NC(=O)[C@@H](CCC(=O)O)NC(=O)[C@H](CC(=O)O)NC(C)=O)[C@@H](C)CC)C(C)C)C(=O)N[C@@H](C)c1ccccc1 | 4100 nM |
| CCCN(NC(=O)[C@@H]1C[C@@H](OCc2ccccc2)CN1C(=O)[C@@H](NC(=O)[C@@H](NC(=O)[C@@H](CCC(=O)O)NC(=O)[C@H](CC(=O)O)NC(C)=O)[C@@H](C)CC)C(C)C)C(=O)N(C)Cc1ccccc1 (Ac-D[dE]IV[Hyp](Bn)[azaNva]-{NMe(benzyl)}) | 8400 nM |
| CCCN(NC(=O)[C@@H]1C[C@@H](OCc2ccccc2)CN1C(=O)[C@@H](NC(=O)[C@@H](NC(=O)[C@@H](CCC(=O)O)NC(=O)[C@H](CC(=O)O)NC(C)=O)[C@@H](C)CC)C(C)C)C(=O)N[C@@H](C)c1nnn[nH]1 (Ac-D[dE]IV[Hyp](Bn)[azaNva]-X14) | 860 nM |
| CCCN(NC(=O)[C@@H]1C[C@@H](OCc2ccccc2)CN1C(=O)[C@@H](NC(=O)[C@@H](NC(=O)[C@@H](CCC(=O)O)NC(=O)[C@H](CC(=O)O)NC(C)=O)[C@@H](C)CC)C(C)C)C(N)=O (Ac-D[dE]IV[Hyp](Bn)-X2) | 17500 nM |
| CCCN(NC(=O)[C@@H]1C[C@@H](OCc2ccccc2)CN1C(=O)[C@@H](NC(=O)[C@@H](NC(=O)[C@@H](CCC(=O)O)NC(=O)[C@H](CC(=O)O)NC(C)=O)[C@@H](C)CC)C(C)C)C(=O)N[C@@H](CC)c1ccccc1 (Ac-D[dE]IV[Hyp](Bn)[azaNva]-{NH(1S-phenylpropyl)}) | 440 nM |
| CCCN(NC(=O)[C@@H]1C[C@@H](OCc2ccccc2)CN1C(=O)[C@@H](NC(=O)[C@@H](NC(=O)[C@@H](CCC(=O)O)NC(=O)[C@H](CC(=O)O)NC(C)=O)[C@@H](C)CC)C(C)C)C(=O)N[C@@H](C)c1ccc(Br)cc1 (Ac-D[dE]IV[Hyp](Bn)[azaNva]-X4) | 72 nM |
| CCCN(NC(=O)[C@@H]1C[C@@H](OCc2ccccc2)CN1C(=O)[C@@H](NC(=O)[C@@H](NC(=O)[C@@H](CCC(=O)O)NC(=O)[C@H](CC(=O)O)NC(C)=O)[C@@H](C)CC)C(C)C)C(=O)NCc1ccccc1 (Ac-D[dE]IV[Hyp](Bn)[azaNva]-NHBn) | 590 nM |
| CCCN(NC(=O)[C@@H]1C[C@@H](OCc2ccccc2)CN1C(=O)[C@@H](NC(=O)[C@@H](NC(=O)[C@@H](CCC(=O)O)NC(=O)[C@H](CC(=O)O)NC(C)=O)[C@@H](C)CC)C(C)C)C(=O)OCc1ccccc1 (Ac-D[dE]IV[Hyp](Bn)-X7) | 800 nM |
| CCCCCN(NC(=O)[C@@H]1C[C@@H](OCc2ccccc2)CN1C(=O)[C@@H](NC(=O)[C@@H](NC(=O)[C@@H](CCC(=O)O)NC(=O)[C@H](CC(=O)O)NC(C)=O)[C@@H](C)CC)C(C)C)C(=O)N[C@@H](C)c1ccccc1 (Ac-D[dE]IV[Hyp](Bn)[X9]-{NH(1S-phenylethyl)}) | 490 nM |
| CCC[C@H](NC(=O)[C@@H]1C[C@@H](OCc2ccccc2)CN1C(=O)[C@@H](NC(=O)[C@@H](NC(=O)[C@@H](CCC(=O)O)NC(=O)[C@H](CC(=O)O)NC(C)=O)[C@@H](C)CC)C(C)C)C(N)=O | 26000 nM |
| CCCN(NC(=O)[C@@H]1C[C@@H](OCc2ccccc2)CN1C(=O)[C@@H](NC(=O)[C@@H](NC(=O)[C@@H](CCC(=O)O)NC(=O)[C@H](CC(=O)O)NC(C)=O)[C@@H](C)CC)C(C)C)C(=O)N[C@@H](C)C1CCCCC1 (Ac-D[dE]IV[Hyp](Bn)[azaNva]-X11) | 420 nM |
| CC[C@H](C)[C@H](NC(=O)[C@@H](CCC(=O)O)NC(=O)[C@H](CC(=O)O)NC(C)=O)C(=O)N[C@H](C(=O)N1C[C@H](OCc2ccccc2)C[C@H]1C(=O)NN(CC(F)(F)F)C(=O)N[C@@H](C)c1ccccc1)C(C)C (Ac-D[dE]IV[Hyp](Bn)[X8]-{NH(1S-phenylethyl)}) | 340 nM |
| CC[C@H](C)[C@H](NC(=O)[C@@H](CCC(=O)O)NC(=O)[C@H](CC(=O)O)NC(C)=O)C(=O)N[C@H](C(=O)N1C[C@H](OCc2ccccc2)C[C@H]1C(=O)NN(CC(C)C)C(=O)N[C@@H](C)c1ccccc1)C(C)C | 2400 nM |
| CCCN(NC(=O)[C@@H]1C[C@@H](OCc2ccccc2)CN1C(=O)[C@@H](NC(=O)[C@@H](NC(=O)[C@@H](CCC(=O)O)NC(=O)[C@H](CC(=O)O)NC(C)=O)[C@@H](C)CC)C(C)C)C(=O)N[C@H](C)c1ccccc1 (Ac-D[dE]IV[Hyp](Bn)[azaNva]-{NH(1R-phenylethyl)}) | 4300 nM |
| CCC[C@@H](NC(=O)[C@@H]1C[C@@H](OCc2ccccc2)CN1C(=O)[C@@H](NC(=O)[C@@H](NC(=O)[C@@H](CCC(=O)O)NC(=O)[C@H](CC(=O)O)NC(C)=O)[C@@H](C)CC)C(C)C)C(=O)O | 34000 nM |
| CCCN(NC(=O)[C@@H]1C[C@@H](OCc2ccccc2)CN1C(=O)[C@@H](NC(=O)[C@@H](NC(=O)[C@@H](CCC(=O)O)NC(=O)[C@H](CC(=O)O)NC(C)=O)[C@@H](C)CC)C(C)C)C(=O)N1CCc2ccccc21 (Ac-D[dE]IV[Hyp](Bn)[azaNva]-X13) | 4400 nM |

Target: T1, NS3
Assay: Inhibitory concentration against Hepatitis C virus NS3 serine protease
Set-up: species or system Hepacivirus hominis
Procedure, shortened: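 HCV NS3 serine protease IC50 from the group's in-house protease assay, run as previously described. Each reported value is the mean of at least four determinations.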

| Compound | IC50 |
| --- | --- |
| Ac-DDIVPC-OH | 43000 nM |
